Results reported in PMC12778361 (Chemical Science, 2025).
Read-outs that look alike come from different tables or passages of the source.

Key:
[1] = T1-weighted phantom images at 7 T in mouse serum and PBS; assay type: physicochemical; conditions: 25 °C, 0.3 mM in mouse serum
Outline: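 T1-weighted phantoms of Gd3+ complex in mouse blood serum were imaged at 7 T. A clinical Gd3+ agent and serum alone served as comparators. A spin echo sequence was used, TE = 10 ms, TR = 400 ms, and signal intensities were read.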

[2] = 1 M HCl, 298 K; cited from earlier work
[3] = cited from earlier work

SMILES | signal intensity, T1-weighted phantom [1] | kobs dissociation rate constant [2] [s⁻¹] | t1/2 dissociation half-life [2] [min] | r1 relaxivity ([3]; 20 MHz, 25 °C) [mM⁻¹ s⁻¹] | kex^298 water exchange rate ([3]; SAP isomer) | ΔH≠ ([3]; SAP isomer) [kcal/mol] | ΔS≠ ([3]; SAP isomer) | kex^298 water exchange rate ([3]; TSAP isomer) | ΔH≠ ([3]; TSAP isomer) [kcal/mol] | τR^298 rotational correlation time [3] [ps]
O=C([O-])CN1CCN(CC(=O)[O-])CCN(CC(=O)O)CCN(CC(=O)[O-])CC1.[Gd+3] [GdDOTA] | 3.97 × 10^4 | 1.8e-06 | 6418 |  |  |  |  |  |  | 
CC(O)CN1CCN(CC(=O)[O-])CCN(CC(=O)[O-])CCN(CC(=O)[O-])CC1.[Gd+3] (centres unmarked) [GdHPDO3A] |  | 0.00026 | 44 | 4.6 | 1.56 10^6 s^−1 | 12.7 | +52 kJ mol^−1 K^−1 | 112 10^6 s^−1 | 3.59 | 65
O=C([O-])CN1CCNCCN(CC(=O)[O-])CCN(CC(=O)[O-])CC1.[Gd+3] [GdDO3A] |  | 0.023 | 0.5 |  |  |  |  |  |  | 
